These results are taken from ChEMBL document CHEMBL3739287, “Diversification of edaravone via palladium-catalyzed hydrazine cross-coupling: Applications against protein misfolding and oligomerization of beta-amyloid” (Bioorg Med Chem Lett, 2016).

Assay [1] deals with T1, Amyloid-beta precursor protein (Homo sapiens, UniProt P05067). The assay is described as follows: Inhibition of N-alpha-biotinyl-amyloid beta (1 to 42 residues) (unknown origin) oligomerization incubated for 1 hr by sandwich biotin-avidin assay. The method in brief:
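Sub-nanomolar detection of N-α-biotinyl-Aβ(1–42) oligomers using single-site NeutrAvidin capture with labeled streptavidin detection. The format recognizes multimeric (>20 kDa) oligomers but not monomer. Compounds were tested over 1–50 μM to build dose-response curves, from which IC50 was determined.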

The target of assay [2] is T1, Amyloid-beta precursor protein. The assay can be described thus: Inhibition of amyloid beta (1 to 40 residues) (unknown origin) aggregation at 25 uM incubated for 72 hrs by Thioflavin T assay. The method in brief: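 Kinetic ThT aggregation format: monomeric Aβ40 (20 μM) with ThT (8 μM) and compound at a single 25 μM concentration. Fluorescence was followed over 72 h, and percent inhibition of aggregation was taken at 72 h.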

Assay [3] has the same target. The assay is described as follows: Inhibition of amyloid beta (1 to 40 residues) (unknown origin) aggregation incubated for 72 hrs by Thioflavin T assay. Put shortly:
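Aβ40 (20 μM) aggregation in a kinetic format with ThT (8 μM), fluorescence read over 72 h. IC50 came from dose-response curves of percent inhibition and was collected only for compounds giving >50% inhibition at 25 μM in this assay and IC50 <50 μM in the bio-Aβ42 oligomer assay.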

Molecules are shown by their SMILES.

T1 sequence (P05067 whole entry, the tested form may be a part): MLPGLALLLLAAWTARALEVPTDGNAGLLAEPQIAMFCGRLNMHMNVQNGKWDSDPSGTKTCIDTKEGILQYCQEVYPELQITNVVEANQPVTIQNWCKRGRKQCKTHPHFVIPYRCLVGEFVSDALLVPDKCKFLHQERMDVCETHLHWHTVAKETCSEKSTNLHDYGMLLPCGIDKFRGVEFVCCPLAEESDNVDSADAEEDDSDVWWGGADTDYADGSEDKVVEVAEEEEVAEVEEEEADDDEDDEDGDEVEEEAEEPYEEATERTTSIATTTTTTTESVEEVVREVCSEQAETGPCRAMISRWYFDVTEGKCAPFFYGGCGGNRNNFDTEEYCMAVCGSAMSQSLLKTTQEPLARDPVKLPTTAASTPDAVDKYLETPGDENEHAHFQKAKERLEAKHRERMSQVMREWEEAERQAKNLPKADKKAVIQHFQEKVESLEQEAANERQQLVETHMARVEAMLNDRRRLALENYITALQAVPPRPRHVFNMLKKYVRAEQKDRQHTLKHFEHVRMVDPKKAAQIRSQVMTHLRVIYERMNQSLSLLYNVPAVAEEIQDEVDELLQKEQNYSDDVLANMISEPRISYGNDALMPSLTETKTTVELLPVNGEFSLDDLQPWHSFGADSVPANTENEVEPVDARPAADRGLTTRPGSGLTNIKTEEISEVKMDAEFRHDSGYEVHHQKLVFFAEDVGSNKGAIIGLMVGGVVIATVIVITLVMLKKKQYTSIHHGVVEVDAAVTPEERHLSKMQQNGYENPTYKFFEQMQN

`CC1=NN(c2ccc(C)cc2)C(=O)C1` gave an IC50 in assay [1] above 50 µM. The inhibition in assay [2] is 16.3%.

In assay [1], `CCc1ccccc1N1N=C(C)CC1=O` returned an IC50 above 50 µM. This compound returned an inhibition in assay [2] of 26.3%.

Take `CC1=NN(c2ccc(-n3cccc3)cc2)C(=O)C1`: the figures for the IC50 in assay [3] and in assay [1] were 26 µM and 4 µM, respectively. For the same compound, the inhibition in assay [2] was determined as 60.6%.

In turn, `CC1=NN(c2cc(C)ccc2C)C(=O)C1` registered an IC50 in assay [1] above 50 µM. In assay [2], the inhibition is 7.4%.

In assay [1], `COc1cc(N2N=C(C)CC2=O)nc(OC)n1` came in with an IC50 above 50 µM. For the same compound, in assay [2], the inhibition was 48.2%.

Regarding `CC1=NN(c2cc(F)ccc2C)C(=O)C1`, the IC50 in assay [1] was above 50 µM. The same compound gave an inhibition in assay [2] of 26.2%.

`CC1=NN(c2cccnc2)C(=O)C1`: the IC50 in assay [1] was above 50 µM. Further, the inhibition in assay [2] stood at 20.2%.

`COc1cc(F)cc(N2N=C(C)CC2=O)c1` yielded an IC50 in assay [1] above 50 µM. This compound also came in with an inhibition in assay [2] of 26.4%.

In assay [1], `CC1=NN(c2ccc(C(F)(F)F)cc2)C(=O)C1` yielded an IC50 above 50 µM. In assay [2], this compound showed an inhibition of 56.3%.

For `CC1=NN(c2ccc(N(c3ccccc3)c3ccccc3)cc2)C(=O)C1`, the IC50 in assay [3] is above 50 µM; in assay [1] it was 4 µM. In assay [2], the inhibition came out at 50.7%.

With `CC1=NN(c2ccc(-c3cccnc3)cc2)C(=O)C1`, the half-maximal inhibitory concentration (IC50) turned out to be 14.5 µM in assay [3] and 3.9 µM in assay [1]. This compound yielded an inhibition in assay [2] of 53.2%.

Compound `CC1=NN(c2ccc(C)c(F)c2)C(=O)C1` had an IC50 in assay [1] above 50 µM. Moreover, the inhibition in assay [2] came out at 49%.

Take `COc1cccc(N2N=C(C)CC2=O)c1`: the half-inhibitory concentration (IC50) in assay [3] and in assay [1] was above 50 µM throughout. In addition, the inhibition in assay [2] came to 39.7%.

For `CC1=NN(c2cccc(N3CCCC3)c2)C(=O)C1`, in assay [1], the IC50 was determined as 16.8 µM. This compound gave an inhibition in assay [2] of 47%.

`CC1=NN(c2cccc(COCc3ccccc3)c2)C(=O)C1`: the IC50 in assay [3] came to 27 µM; in assay [1] it was 2.9 µM. In assay [2], the inhibition amounted to 53.4%.

On to `CC1=NN(c2ccc(-c3ccccc3)cc2)C(=O)C1`, for which the IC50 turned out to be 5.6 µM in assay [3] and 19.5 µM in assay [1]. The compound also returned an inhibition in assay [2] of 78.7%.

Turning to `CC1=NN(c2ccccc2)C(=O)C1` [EDARAVONE], the IC50 in assay [1] was above 50 µM. This compound gave an inhibition in assay [2] of 17.2%.

Take `CC1=NN(c2ccc(-n3c(-c4ccccc4)cc4ccccc43)cc2)C(=O)C1`: the IC50 in assay [3] amounted to 19.6 µM; in assay [1], 3.5 µM. For the same compound, the inhibition in assay [2] came out at 71.4%.

For the compound `CC1=NN(c2ccc3ccccc3c2)C(=O)C1`, the IC50 in assay [1] is above 50 µM. The inhibition in assay [2] was 56.2%.

`COc1ccc(-c2ccc(N3N=C(C)CC3=O)cc2)cc1`: the IC50 in assay [3] was determined as 3.4 µM; in assay [1] it was 5.1 µM. Moreover, the inhibition in assay [2] was 69.6%.

Take `CC1=NN(c2ccccc2C)C(=O)C1`: the half-maximal inhibitory concentration (IC50) in assay [1] is above 50 µM. Also, the inhibition in assay [2] came to 22.7%.

Compound `CC1=NN(c2cccc(C)c2)C(=O)C1` showed an IC50 in assay [1] above 50 µM. In addition, the inhibition in assay [2] came to 30.9%.

A word on the IC50: it is the point on the concentration scale where inhibition reaches its midpoint. By inhibition is commonly meant the drop in the measured response relative to a control, in per cent.
